Data: ChEMBL document CHEMBL1687886, “N-cyclic bay-substituted perylene G-quadruplex ligands have selective antiproliferative effects on cancer cells and induce telomere damage” (J Med Chem, 2011)
Activity calls are given as the source filed them. The rule behind the calls is not given here.

Assays:
Nucleic Acid [1] = assay: Binding affinity to human DK66 duplex DNA structure assessed as bound DNA at 5:20 DNA to drug ratio by electrospray ionization mass spectrometry; type: nucleic-acid assay
In short: (§1)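 ESI-MS in 150 mM ammonium acetate; DNA 5 μM final (per duplex or quadruplex unit); ligand at drug/DNA ratios 0.5 to 4. Methanol (15%) added just before injection, after binding equilibrium. K1 and K2 for 1:1 and 2:1 complexes, and % bound DNA, taken from relative peak intensities assuming equal response factors. At least three repeats.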

Nucleic Acid [2] = assay: Binding affinity to human 21-TT G-quadruplex DNA structure assessed as first step association constant by electrospray ionization mass spectrometry; type: nucleic-acid assay; in short: as §1
Nucleic Acid [3] = assay: Binding affinity to human 21-TT G-quadruplex DNA structure assessed as bound DNA at 5:10 DNA to drug ratio by electrospray ionization mass spectrometry; type: nucleic-acid assay; in short: as §1
Nucleic Acid [4] = assay: Binding affinity to human 21-TT G-quadruplex DNA structure assessed as second step association constant by electrospray ionization mass spectrometry; type: nucleic-acid assay; in short: as §1
Nucleic Acid [5] = assay: Stabilization of human duplex DNA T-loop assessed as change in melting temperature at 1 uM by FRET assay; type: nucleic-acid assay
Nucleic Acid [6] = assay: Binding affinity to human 21-TT G-quadruplex DNA structure assessed as bound DNA at 5:5 DNA to drug ratio by electrospray ionization mass spectrometry; type: nucleic-acid assay; in short: as §1
Nucleic Acid [7] = assay: Stabilization of 21-mer human F21T G4-telomeric quadruplex assessed as change in melting temperature at 1 uM by FRET assay; type: nucleic-acid assay
Nucleic Acid [8] = assay: Binding affinity to human DK66 duplex DNA structure assessed as first step association constant by electrospray ionization mass spectrometry; type: nucleic-acid assay; in short: as §1
BJ [9] = assay: Antiproliferative activity against human BJ cells expressing TERT at 0.5 uM after 2 to 8 days by trypan blue assay; type: cell-based
In short: (§2)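 Cells seeded at 5 ×10^4 per dish; compounds freshly dissolved and added to the medium 24 h after plating, at 0.5 μM or 3 μM (3 μM only for one derivative). Cell number by Coulter counting and viability by trypan blue exclusion daily, day 1 to day 8. Growth inhibition of treated vs untreated cells calculated at days 2, 4, 6 and 8. Representative experiments in quintuplicate, SD shown.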

Nucleic Acid [10] = assay: Binding affinity to human 21-TT G-quadruplex DNA structure at 1:5 DNA to calf thymus DNA ratio by competitive inhibition assay; type: nucleic-acid assay; design: concentration or dose not given beside the values
In short: (§3)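 ESI-MS competition: quadruplex DNA and ligand each 5 μM final, plus calf thymus DNA at duplex/quadruplex ratios 1 and 5 (by phosphate concentration), in ammonium acetate. Percentage bound quadruplex and normalized bound quadruplex (N%) measured by mass spectrometry. SD over at least three independent experiments.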

BJ [11] = assay: Induction of DNA damage response in human BJ cells expressing SV40 early region EHLT assessed as phosphorylation of […] after 24 hrs by immunofluorescence method; type: functional, cell-based
In short: (§4)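 BJ-EHLT and BJ-hTERT fibroblasts exposed to a range of concentrations for 24 h. Fixed in 2% formaldehyde, permeabilized in 0.25% Triton X-100, immunostained for γ-H2AX and 53BP1. Percentage of positive cells scored. Three independent experiments, SD.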

BJ [12] = assay: Cell cycle arrest in human BJ cells expressing TERT assessed as accumulation at G0/G1 stage at 0.5 uM after 48 hrs by propidium iodide staining based flow cytometry (reference value: 80%); type: ADME
[13] = biological target: Telomerase reverse transcriptase (Homo sapiens, UniProt O14746); assay: Inhibition of human Telomerase activity in cell free system by TRAP assay
Telomerase reverse transcriptase, sequence (O14746 whole entry): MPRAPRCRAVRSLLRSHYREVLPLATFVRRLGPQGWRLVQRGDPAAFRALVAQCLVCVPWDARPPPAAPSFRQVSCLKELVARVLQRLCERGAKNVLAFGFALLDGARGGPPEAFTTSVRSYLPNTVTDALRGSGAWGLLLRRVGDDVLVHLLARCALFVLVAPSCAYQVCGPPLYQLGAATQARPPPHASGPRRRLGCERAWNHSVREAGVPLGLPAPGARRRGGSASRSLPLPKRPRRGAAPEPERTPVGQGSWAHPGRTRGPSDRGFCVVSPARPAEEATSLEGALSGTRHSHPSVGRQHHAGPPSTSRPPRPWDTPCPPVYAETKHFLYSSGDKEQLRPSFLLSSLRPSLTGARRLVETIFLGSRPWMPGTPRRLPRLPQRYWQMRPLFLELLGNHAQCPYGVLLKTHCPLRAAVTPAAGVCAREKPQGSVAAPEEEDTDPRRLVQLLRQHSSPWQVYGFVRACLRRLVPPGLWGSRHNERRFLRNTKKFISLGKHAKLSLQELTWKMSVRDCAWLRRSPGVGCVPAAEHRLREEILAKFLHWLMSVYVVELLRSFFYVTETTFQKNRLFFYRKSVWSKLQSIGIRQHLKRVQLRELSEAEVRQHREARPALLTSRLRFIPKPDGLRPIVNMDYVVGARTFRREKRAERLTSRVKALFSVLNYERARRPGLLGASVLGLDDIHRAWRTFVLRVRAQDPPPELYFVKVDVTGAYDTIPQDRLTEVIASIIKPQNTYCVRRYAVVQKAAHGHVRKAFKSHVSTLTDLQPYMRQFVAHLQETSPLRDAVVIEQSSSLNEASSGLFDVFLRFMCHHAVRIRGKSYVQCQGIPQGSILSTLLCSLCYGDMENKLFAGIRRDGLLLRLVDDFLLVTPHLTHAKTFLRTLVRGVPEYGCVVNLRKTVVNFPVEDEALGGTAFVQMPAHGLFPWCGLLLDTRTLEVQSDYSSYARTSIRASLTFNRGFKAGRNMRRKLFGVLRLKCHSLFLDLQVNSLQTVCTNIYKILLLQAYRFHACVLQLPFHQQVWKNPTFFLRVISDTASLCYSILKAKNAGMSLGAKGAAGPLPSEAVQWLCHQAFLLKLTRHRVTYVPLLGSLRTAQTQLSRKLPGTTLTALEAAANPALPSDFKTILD
In short: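 Cell-free TRAP: protein extract incubated with compound at 1 to 50 μM so telomerase elongates the substrate oligonucleotide. Before PCR, phenol/chloroform/isoamyl-alcohol (50:49:1) extraction removes the ligand and DNA is precipitated overnight at -20 °C. Amplification uses a 36 bp ITAS; products are resolved on 12% PAGE and stained with SYBR Green. Signals are corrected by the no-extract control and normalized to untreated, giving dose-response IC50. Mean of three experiments.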

BJ [14] = assay: Cell cycle arrest in human BJ cells expressing TERT assessed as accumulation at G0/G1 stage at 0.5 uM after 24 hrs by propidium iodide staining based flow cytometry (reference value: 61%); type: ADME
BJ [15] = assay: Cell cycle arrest in human BJ cells expressing TERT assessed as accumulation at S stage at 0.5 uM after 24 hrs by propidium iodide staining based flow cytometry (reference value: 21%); type: ADME
BJ [16] = assay: Cell cycle arrest in human BJ cells expressing TERT assessed as accumulation at G2/M stage at 0.5 uM after 72 hrs by propidium iodide staining based flow cytometry (reference value: 5%); type: ADME
BJ [17] = assay: Cell cycle arrest in human BJ cells expressing TERT assessed as accumulation at S stage at 0.5 uM after 96 hrs by propidium iodide staining based flow cytometry (reference value: 9%); type: ADME
Nucleic Acid [18] = assay: Binding affinity to human DK66 duplex DNA structure assessed as bound DNA at 5:5 DNA to drug ratio by electrospray ionization mass spectrometry; type: nucleic-acid assay; in short: as §1
BJ [19] = assay: Cell cycle arrest in human BJ cells expressing TERT assessed as accumulation at S stage at 0.5 uM after 72 hrs by propidium iodide staining based flow cytometry (reference value: 10%); type: ADME
BJ [20] = assay: Growth inhibition of human BJ cells expressing SV40 early region EHLT at 0.5 uM on day 8 by trypan blue assay; type: functional; conditions: 192 h, read-out: GI; in short: as §2
BJ [21] = assay: Cell cycle arrest in human BJ cells expressing TERT assessed as accumulation at G2/M stage at 0.5 uM after 48 hrs by propidium iodide staining based flow cytometry (reference value: 6%); type: ADME
BJ [22] = assay: Antiproliferative activity against human BJ cells expressing SV40 early region EHLT at 0.5 uM after 24 hrs by Coulter counter method; type: functional, cell-based; in short: as §2
Nucleic Acid [23] = assay: Binding affinity to human DK66 duplex DNA structure assessed as bound DNA at 5:10 DNA to drug ratio by electrospray ionization mass spectrometry; type: nucleic-acid assay; in short: as §1
BJ [24] = assay: Cell cycle arrest in human BJ cells expressing TERT assessed as accumulation at G0/G1 stage at 0.5 uM after 96 hrs by propidium iodide staining based flow cytometry (reference value: 86%); type: ADME
Nucleic Acid [25] = assay: Binding affinity to human DK66 duplex DNA structure assessed as second step association constant by electrospray ionization mass spectrometry; type: nucleic-acid assay; in short: as §1
BJ [26] = assay: Cell cycle arrest in human BJ cells expressing TERT assessed as accumulation at G0/G1 stage at 0.5 uM after 72 hrs by propidium iodide staining based flow cytometry (reference value: 83%); type: ADME
BJ [27] = assay: Induction of DNA damage response in human BJ cells expressing human TERT assessed as phosphorylation of gamma H2AX after 24 hrs by immunofluorescence; type: functional, cell-based; in short: as §4
BJ [28] = assay: Cell cycle arrest in human BJ cells expressing TERT assessed as accumulation at G2/M stage at 0.5 uM after 24 hrs by propidium iodide staining based flow cytometry (reference value: 17%); type: ADME
BJ [29] = assay: Induction of DNA damage response in human BJ cells expressing SV40 early region EHLT assessed as phosphorylation of gamma H2AX at 0.25 uM after 24 hrs by immunofluorescence method; type: functional, cell-based; in short: as §4
BJ [30] = assay: Cell cycle arrest in human BJ cells expressing TERT assessed as accumulation at G2/M stage at 0.5 uM after 96 hrs by propidium iodide staining based flow cytometry (reference value: 4%); type: ADME
Nucleic Acid [31] = assay: Binding affinity to human 21-TT G-quadruplex DNA structure at 1:1 DNA to calf thymus DNA ratio by competitive inhibition assay; type: nucleic-acid assay; design: concentration or dose not given beside the values; in short: as §3
BJ [32] = assay: Induction of DNA damage response in human BJ cells expressing human TERT assessed as phosphorylation of […] after 24 hrs by immunofluorescence; type: functional, cell-based; in short: as §4
BJ [33] = assay: Cell cycle arrest in human BJ cells expressing TERT assessed as accumulation at S stage at 0.5 uM after 48 hrs by propidium iodide staining based flow cytometry (reference value: 12%); type: ADME

## CNCCOCCN1C(=O)c2ccc3c4c(N5CCCCC5)cc5c6c(ccc(c7c(N8CCCCC8)cc(c2c37)C1=O)c64)C(=O)N(CCOCCNC)C5=O
Nucleic Acid [1]
  Activity: 9%
Nucleic Acid [2]
  log Ks: 4.6
Nucleic Acid [3]
  Activity: 37%
Nucleic Acid [4]
  log Ks: 4.8
Nucleic Acid [5]
  ΔTm: -0.4 °C
Nucleic Acid [6]
  Activity: 13%
Nucleic Acid [7]
  ΔTm: 12.9 °C
Nucleic Acid [8]
  log Ks: 3.7

## CN1CCN(c2cc3c4c(ccc5c6c(N7CCN(C)CC7)cc7c8c(ccc(c2c45)c86)C(=O)N(CCN2CCCCC2)C7=O)C(=O)N(CCN2CCCCC2)C3=O)CC1
BJ [9]
  Activity: Toxic
Nucleic Acid [10]
  Activity: 22%
Nucleic Acid [2]
  log Ks: 5.4
BJ [11]
  Activity: Active
BJ [12]
  Activity: 39.8%
[13]
  IC50: 10 µM
BJ [14]
  Activity: 35.1%
BJ [15]
  Activity: 13.9%
BJ [16]
  Activity: 58.2%
BJ [17]
  Activity: 6.5%
Nucleic Acid [18]
  Activity: 27%
BJ [19]
  Activity: 6.6%
Nucleic Acid [3]
  Activity: 77%
BJ [20]
  inhibition of growth at 0.5 µM: 50%
BJ [21]
  Activity: 55.2%
BJ [22]; in the assay text read “after 2 to 8 days” for “after 24 hrs”, TDE = time-dependent effect
  Activity: tde
Nucleic Acid [23]
  Activity: 44%
BJ [24]
  Activity: 33.1%
Nucleic Acid [4]
  log Ks: 5.6
Nucleic Acid [25]
  log Ks: 4.2
BJ [26]
  Activity: 35.2%
Nucleic Acid [5]
  ΔTm: 2.9 °C
BJ [27]
  Activity: Dose-dependent effect
Nucleic Acid [6]
  Activity: 45%
BJ [28]
  Activity: 51%
BJ [29]
  Activity: Active
BJ [30]
  Activity: 60.4%
Nucleic Acid [31]
  Activity: 40%
Nucleic Acid [7]
  ΔTm: 27.4 °C
BJ [32]
  Activity: Dose-dependent effect
Nucleic Acid [8]
  log Ks: 4.9
BJ [33]
  Activity: 5%

## O=C1c2ccc3c4c(N5CCCCC5)cc5c6c(cc(N7CCCCC7)c(c7ccc(c2c37)C(=O)N1CCOCCN1CCCCC1)c64)C(=O)N(CCOCCN1CCCCC1)C5=O
Nucleic Acid [1]
  Activity: 11%
Nucleic Acid [2]
  log Ks: 4.8
Nucleic Acid [3]
  Activity: 30%
Nucleic Acid [4]
  log Ks: 4.8
Nucleic Acid [5]
  ΔTm: 0.1 °C
Nucleic Acid [6]
  Activity: 20%
Nucleic Acid [7]
  ΔTm: 13.1 °C
Nucleic Acid [8]
  log Ks: 3.8

## CN1CCN(CCOCCN2C(=O)c3ccc4c5c(N6CCCCC6)cc6c7c(ccc(c8c(N9CCCCC9)cc(c3c48)C2=O)c75)C(=O)N(CCOCCN2CCN(C)CC2)C6=O)CC1
Nucleic Acid [1]
  Activity: 10%
Nucleic Acid [2]
  log Ks: 3.9
Nucleic Acid [5]
  ΔTm: -0.1 °C
Nucleic Acid [7]
  ΔTm: 5.2 °C
Nucleic Acid [8]
  log Ks: 3.8

## O=C1c2ccc3c4c(N5CCCCC5)cc5c6c(ccc(c7c(N8CCCCC8)cc(c2c37)C(=O)N1CCOCCN1CCCCC1)c64)C(=O)N(CCOCCN1CCCCC1)C5=O
Nucleic Acid [1]
  Activity: 20%
Nucleic Acid [10]
  Activity: 14%
Nucleic Acid [2]
  log Ks: 4.7
Nucleic Acid [3]
  Activity: 34%
Nucleic Acid [4]
  log Ks: 4.8
Nucleic Acid [5]
  ΔTm: -0.2 °C
Nucleic Acid [6]
  Activity: 23%
Nucleic Acid [31]
  Activity: 19%
Nucleic Acid [7]
  ΔTm: 9.3 °C
Nucleic Acid [8]
  log Ks: 4.2

## CN(C)CCOCCN1C(=O)c2ccc3c4c(N5CCCCC5)cc5c6c(ccc(c7c(N8CCCCC8)cc(c2c37)C1=O)c64)C(=O)N(CCOCCN(C)C)C5=O
Nucleic Acid [1]
  Activity: 16%
Nucleic Acid [2]
  log Ks: 4.6
Nucleic Acid [3]
  Activity: 30%
Nucleic Acid [4]
  log Ks: 4.9
Nucleic Acid [5]
  ΔTm: 0.9 °C
Nucleic Acid [6]
  Activity: 22.5%
Nucleic Acid [7]
  ΔTm: 16.6 °C
Nucleic Acid [8]
  log Ks: 4

## CN(C)CCCN1CCN(c2cc3c4c(ccc5c6ccc7c8c(ccc(c2c45)c86)C(=O)N(CCN2CCCCC2)C7=O)C(=O)N(CCN2CCCCC2)C3=O)CC1
BJ [9]
  Activity: Toxic
Nucleic Acid [10]
  Activity: 32%
Nucleic Acid [2]
  log Ks: 5.5
BJ [11]
  Activity: Active
BJ [12]
  Activity: 35.4%
[13]
  IC50: 3 µM
BJ [14]
  Activity: 42%
BJ [15]
  Activity: 3.8%
BJ [16]
  Activity: 58%
BJ [17]
  Activity: 7.6%
Nucleic Acid [18]
  Activity: 43%
BJ [19]
  Activity: 7.3%
Nucleic Acid [3]
  Activity: 76%
BJ [20]
  inhibition of growth at 0.5 µM: 50%
BJ [21]
  Activity: 61.1%
BJ [22]; TDE = time-dependent effect, in the assay text read “after 2 to 8 days” for “after 24 hrs”
  Activity: tde
Nucleic Acid [23]
  Activity: 66%
BJ [24]
  Activity: 38.2%
Nucleic Acid [4]
  log Ks: 5
Nucleic Acid [25]
  log Ks: 4.9
BJ [26]
  Activity: 34.7%
Nucleic Acid [5]
  ΔTm: 2.3 °C
BJ [27]
  Activity: Dose-dependent effect
Nucleic Acid [6]
  Activity: 48%
BJ [28]
  Activity: 54.2%
BJ [29]
  Activity: Active
BJ [30]
  Activity: 54.2%
Nucleic Acid [31]
  Activity: 46%
Nucleic Acid [7]
  ΔTm: 35.5 °C
BJ [32]
  Activity: Dose-dependent effect
Nucleic Acid [8]
  log Ks: 5.4
BJ [33]
  Activity: 3.5%
